Reference: ChEMBL document CHEMBL1124057, “Synthesis of arginine-vasopressins, modified in positions 1 and 2, as antagonists of the vasopressor response to the parent hormone” (J Med Chem, 1988)
*1 amine or outer side, *2 acyl side, *3 side chain or, on linkers, in order; H or OH if unused. Where a SMILES comes first, the peptide text is derived from it. Bridges are numbered along the chain shown (N, C = ends). [ ]: non-standard residue; d: D form. X9 = O=C(CC1(S[*:3])CCC(c2ccccc2)CC1)[C@H](Cc1ccc(O)cc1)N([C@@H](Cc1ccccc1)C(=O)[*:2])[*:1]; X5 = CN1CCC(CC(=O)[C@H](Cc2ccc(O)cc2)N([C@@H](Cc2ccccc2)C(=O)[*:2])[*:1])(S[*:3])CC1; X8 = CC1CCC(CC(=O)[C@H](Cc2ccc(O)cc2)N([C@@H](Cc2ccccc2)C(=O)[*:2])[*:1])(S[*:3])CC1; X1 = CC(C)(C)C1CCC(CC(=O)[*:1])(S[*:2])CC1; X4 = O=C(CC1(S[*:2])CCC(c2ccccc2)CC1)[*:1]; X2 = CC1CCC(CC(=O)[*:1])(S[*:2])CC1; X3 = CN1CCC(CC(=O)[*:1])(S[*:2])CC1; X6 = O=C(CC1(S[*:2])CCCCC1)[*:1]

What was measured:
Rattus norvegicus [1] = species: Rattus norvegicus; assay: Antagonist activity expressed as the effective dose that reduces the response to 2x units to equal response to 1x units of agonist (vasopressor assay); assay type: functional
Procedure, shortened: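 Vasopressor antagonism measured in anesthetized, dibenamine-treated rats, with arginine-vasopressin (408 IU/mg) as the challenging agonist. Potency is given as the effective dose (ED), the antagonist dose in nmol/kg body weight.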

Rattus norvegicus [2] = assay: Agonistic activity was determined according to a four-point dosage schedule in anesthetized rat (vasopressor assay); assay type: functional
Rattus norvegicus [3] = assay: Antidiuretic potency was tested in rat by intravenous injection and the change of conductivity of secreted urine was measured (agonistic experiment); assay type: functional
Procedure, shortened: (§1)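 Antidiuretic assay in anesthetized female Sprague-Dawley rats, with compounds given by intravenous injection. The change in conductivity of secreted urine was the effect parameter in both agonist and antagonist runs. Arginine-vasopressin (408 IU/mg) was the standard for agonism and the agonist in antagonism runs.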

Rattus norvegicus [4] = assay: Antidiuretic potency was tested in rat by intravenous injection and the change of conductivity of secreted urine was measured (antagonistic experiment); assay type: functional; procedure, shortened: as §1
Rattus norvegicus [5] = assay: Antidiuretic potency was tested in rat by intravenous injection and the change of conductivity of secreted urine was measured (antagonistic experiment); Weak, inconsistent; assay type: functional, organism-based; procedure, shortened: as §1
[6] = The time for complete recovery of the AVP effect was measured; assay type: ADME

SMILES | ED (Rattus norvegicus [1]) | Agonism (Rattus norvegicus [2]) | Agonism (Rattus norvegicus [3]) | Time [6] | also measured
CN1CCC2(CC1)CC(=O)[C@H](Cc1ccc(O)cc1)N[C@@H](Cc1ccccc1)C(=O)N[C@@H](CCC(N)=O)C(=O)N[C@@H](CC(N)=O)C(=O)N[C@H](C(=O)N1CCC[C@H]1C(=O)N[C@@H](CCCN=C(N)N)C(=O)NCC(N)=O)CSS2 (H-[X5]QNCPRG-NH2; disulfide 1-4) | 0 nmol/kg | 0.4 IU mg-1 | 0.87 IU mg-1 | – | Antagonism (Rattus norvegicus [4]): 0
CC1CCC2(CC1)CC(=O)[C@H](Cc1ccc(O)cc1)N[C@@H](Cc1ccccc1)C(=O)N[C@@H](CCC(N)=O)C(=O)N[C@@H](CC(N)=O)C(=O)N[C@H](C(=O)N1CCC[C@H]1C(=O)N[C@@H](CCCN=C(N)N)C(=O)NCC(N)=O)CSS2 (some centres undefined) (H-[X8]QNCPRG-NH2; disulfide 1-4) | – | – | – | – | Antagonism (Rattus norvegicus [5]): Weak
NC(=O)CC[C@@H]1NC(=O)[C@H](Cc2ccccc2)N[C@@H](Cc2ccc(O)cc2)C(=O)CC2(CCC(c3ccccc3)CC2)SSC[C@@H](C(=O)N2CCC[C@H]2C(=O)N[C@@H](CCCN=C(N)N)C(=O)NCC(N)=O)NC(=O)[C@H](CC(N)=O)NC1=O (some centres undefined) (H-[X9]QNCPRG-NH2; disulfide 1-4) | – | – | – | – | Antagonism (Rattus norvegicus [5]): Weak
COc1ccc(C[C@@H]2NC(=O)CC3(CCC(C(C)(C)C)CC3)SSC[C@@H](C(=O)N3CCC[C@H]3C(=O)N[C@@H](CCCN=C(N)N)C(=O)NCC(N)=O)NC(=O)[C@H](CC(N)=O)NC(=O)[C@H](CCC(N)=O)NC(=O)[C@H](Cc3ccccc3)NC2=O)cc1 (some centres undefined) (Y(Me)FQNCPRG-NH2; linker N-5 via X1) [listing 1 of 2 here] | – | – | – | > 115 min | –
COc1ccc(C[C@@H]2NC(=O)CC3(CCC(C(C)(C)C)CC3)SSC[C@@H](C(=O)N3CCC[C@H]3C(=O)N[C@@H](CCCN=C(N)N)C(=O)NCC(N)=O)NC(=O)[C@H](CC(N)=O)NC(=O)[C@H](CCC(N)=O)NC(=O)[C@H](Cc3ccccc3)NC2=O)cc1 (some centres undefined) (Y(Me)FQNCPRG-NH2; linker N-5 via X1) [listing 2 of 2 here] | 1 nmol/kg | 0 IU mg-1 | 0.095 IU mg-1 | – | Antagonism (Rattus norvegicus [4]): 0
COc1ccc(C[C@@H]2NC(=O)CC3(CCC(C)CC3)SSC[C@@H](C(=O)N3CCC[C@H]3C(=O)N[C@@H](CCCN=C(N)N)C(=O)NCC(N)=O)NC(=O)[C@H](CC(N)=O)NC(=O)[C@H](CCC(N)=O)NC(=O)[C@H](Cc3ccccc3)NC2=O)cc1 (some centres undefined) (Y(Me)FQNCPRG-NH2; linker N-5 via X2) [listing 1 of 2 here] | – | – | – | > 140 min | –
COc1ccc(C[C@@H]2NC(=O)CC3(CCC(C)CC3)SSC[C@@H](C(=O)N3CCC[C@H]3C(=O)N[C@@H](CCCN=C(N)N)C(=O)NCC(N)=O)NC(=O)[C@H](CC(N)=O)NC(=O)[C@H](CCC(N)=O)NC(=O)[C@H](Cc3ccccc3)NC2=O)cc1 (some centres undefined) (Y(Me)FQNCPRG-NH2; linker N-5 via X2) [listing 2 of 2 here] | 1.5 nmol/kg | 0 IU mg-1 | 0.7 IU mg-1 | – | Antagonism (Rattus norvegicus [4]): 0
COc1ccc(C[C@@H]2NC(=O)CC3(CCN(C)CC3)SSC[C@@H](C(=O)N3CCC[C@H]3C(=O)N[C@@H](CCCN=C(N)N)C(=O)NCC(N)=O)NC(=O)[C@H](CC(N)=O)NC(=O)[C@H](CCC(N)=O)NC(=O)[C@H](Cc3ccccc3)NC2=O)cc1 (Y(Me)FQNCPRG-NH2; linker N-5 via X3) [listing 1 of 2 here] | – | – | – | 110 min | –
COc1ccc(C[C@@H]2NC(=O)CC3(CCN(C)CC3)SSC[C@@H](C(=O)N3CCC[C@H]3C(=O)N[C@@H](CCCN=C(N)N)C(=O)NCC(N)=O)NC(=O)[C@H](CC(N)=O)NC(=O)[C@H](CCC(N)=O)NC(=O)[C@H](Cc3ccccc3)NC2=O)cc1 (Y(Me)FQNCPRG-NH2; linker N-5 via X3) [listing 2 of 2 here] | 3.6 nmol/kg | 0 IU mg-1 | 0.23 IU mg-1 | – | –
COc1ccc(C[C@@H]2NC(=O)CC3(CCC(c4ccccc4)CC3)SSC[C@@H](C(=O)N3CCC[C@H]3C(=O)N[C@@H](CCCN=C(N)N)C(=O)NCC(N)=O)NC(=O)[C@H](CC(N)=O)NC(=O)[C@H](CCC(N)=O)NC(=O)[C@H](Cc3ccccc3)NC2=O)cc1 (some centres undefined) (Y(Me)FQNCPRG-NH2; linker N-5 via X4) [listing 1 of 2 here] | – | – | – | > 180 min | –
COc1ccc(C[C@@H]2NC(=O)CC3(CCC(c4ccccc4)CC3)SSC[C@@H](C(=O)N3CCC[C@H]3C(=O)N[C@@H](CCCN=C(N)N)C(=O)NCC(N)=O)NC(=O)[C@H](CC(N)=O)NC(=O)[C@H](CCC(N)=O)NC(=O)[C@H](Cc3ccccc3)NC2=O)cc1 (some centres undefined) (Y(Me)FQNCPRG-NH2; linker N-5 via X4) [listing 2 of 2 here] | 2 nmol/kg | 0 IU mg-1 | 1.6 IU mg-1 | – | –
COc1ccc(C[C@@H]2NC(=O)CC3(CCCCC3)SSC[C@@H](C(=O)N3CCC[C@H]3C(=O)N[C@@H](CCCN=C(N)N)C(=O)NCC(N)=O)NC(=O)[C@H](CC(N)=O)NC(=O)[C@H](CCC(N)=O)NC(=O)[C@H](Cc3ccccc3)NC2=O)cc1 (Y(Me)FQNCPRG-NH2; linker N-5 via X6) [listing 1 of 2 here] | – | – | – | 126 min | –
COc1ccc(C[C@@H]2NC(=O)CC3(CCCCC3)SSC[C@@H](C(=O)N3CCC[C@H]3C(=O)N[C@@H](CCCN=C(N)N)C(=O)NCC(N)=O)NC(=O)[C@H](CC(N)=O)NC(=O)[C@H](CCC(N)=O)NC(=O)[C@H](Cc3ccccc3)NC2=O)cc1 (Y(Me)FQNCPRG-NH2; linker N-5 via X6) [listing 2 of 2 here] | – | 0 IU mg-1 | – | – | –
CC(C)(C)C1CCC2(CC1)CC(=O)N[C@@H](Cc1ccc(O)cc1)C(=O)N[C@@H](Cc1ccccc1)C(=O)N[C@@H](CCC(N)=O)C(=O)N[C@@H](CC(N)=O)C(=O)N[C@H](C(=O)N1CCC[C@H]1C(=O)N[C@@H](CCCN=C(N)N)C(=O)NCC(N)=O)CSS2 (some centres undefined) (YFQNCPRG-NH2; linker N-5 via X1) [listing 1 of 2 here] | – | – | – | 125 min | –
CC(C)(C)C1CCC2(CC1)CC(=O)N[C@@H](Cc1ccc(O)cc1)C(=O)N[C@@H](Cc1ccccc1)C(=O)N[C@@H](CCC(N)=O)C(=O)N[C@@H](CC(N)=O)C(=O)N[C@H](C(=O)N1CCC[C@H]1C(=O)N[C@@H](CCCN=C(N)N)C(=O)NCC(N)=O)CSS2 (some centres undefined) (YFQNCPRG-NH2; linker N-5 via X1) [listing 2 of 2 here] | 2 nmol/kg | 0.04 IU mg-1 | 0.13 IU mg-1 | – | Antagonism (Rattus norvegicus [4]): 0
CC1CCC2(CC1)CC(=O)N[C@@H](Cc1ccc(O)cc1)C(=O)N[C@@H](Cc1ccccc1)C(=O)N[C@@H](CCC(N)=O)C(=O)N[C@@H](CC(N)=O)C(=O)N[C@H](C(=O)N1CCC[C@H]1C(=O)N[C@@H](CCCN=C(N)N)C(=O)NCC(N)=O)CSS2 (some centres undefined) (YFQNCPRG-NH2; linker N-5 via X2) [listing 1 of 2 here] | – | – | – | 214 min | –
CC1CCC2(CC1)CC(=O)N[C@@H](Cc1ccc(O)cc1)C(=O)N[C@@H](Cc1ccccc1)C(=O)N[C@@H](CCC(N)=O)C(=O)N[C@@H](CC(N)=O)C(=O)N[C@H](C(=O)N1CCC[C@H]1C(=O)N[C@@H](CCCN=C(N)N)C(=O)NCC(N)=O)CSS2 (some centres undefined) (YFQNCPRG-NH2; linker N-5 via X2) [listing 2 of 2 here] | 1.04 nmol/kg | 0 IU mg-1 | 0.14 IU mg-1 | – | –
NC(=O)CC[C@@H]1NC(=O)[C@H](Cc2ccccc2)NC(=O)[C@H](Cc2ccc(O)cc2)NC(=O)CC2(CCC(c3ccccc3)CC2)SSC[C@@H](C(=O)N2CCC[C@H]2C(=O)N[C@@H](CCCN=C(N)N)C(=O)NCC(N)=O)NC(=O)[C@H](CC(N)=O)NC1=O (some centres undefined) (YFQNCPRG-NH2; linker N-5 via X4) [listing 1 of 2 here] | – | – | – | > 180 min | –
NC(=O)CC[C@@H]1NC(=O)[C@H](Cc2ccccc2)NC(=O)[C@H](Cc2ccc(O)cc2)NC(=O)CC2(CCC(c3ccccc3)CC2)SSC[C@@H](C(=O)N2CCC[C@H]2C(=O)N[C@@H](CCCN=C(N)N)C(=O)NCC(N)=O)NC(=O)[C@H](CC(N)=O)NC1=O (some centres undefined) (YFQNCPRG-NH2; linker N-5 via X4) [listing 2 of 2 here] | 2 nmol/kg | 0 IU mg-1 | 0.44 IU mg-1 | – | –
